In PMC9827036 (Current Research in Pharmacology and Drug Discovery, 2022):
Where two headings read alike, the source gives them in different places.

Tests used:
FAK [1] = biological target: T1, FAK (Homo sapiens, UniProt Q05397); assay: Western blot of FAK-Tyr-397 phosphorylation in suspended Caco-2 cells; format: cell-based
Outline: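 Caco-2 cells held in suspension on plates pre-coated with 1% heat-inactivated BSA to avoid adhesion-driven FAK activation. Treated with compound (100 pM–1000 nM) or H2O for 1 h at 37 °C, then lysed. Lysates resolved by 10% SDS-PAGE on nitrocellulose, probed for pTyr-397 FAK with total FAK as loading control. Read-out: pTyr-397/FAK fold change; n = 4–8.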

FAK [2] = biological target: T1, FAK; conditions: 10 nM, suspended Caco-2 cells; ref Wang et al., 2019b; cited from earlier work
Caco-2 cells = conditions: in vitro; ref Wang et al., 2019b; cited from earlier work

T1 sequence (Q05397 whole entry): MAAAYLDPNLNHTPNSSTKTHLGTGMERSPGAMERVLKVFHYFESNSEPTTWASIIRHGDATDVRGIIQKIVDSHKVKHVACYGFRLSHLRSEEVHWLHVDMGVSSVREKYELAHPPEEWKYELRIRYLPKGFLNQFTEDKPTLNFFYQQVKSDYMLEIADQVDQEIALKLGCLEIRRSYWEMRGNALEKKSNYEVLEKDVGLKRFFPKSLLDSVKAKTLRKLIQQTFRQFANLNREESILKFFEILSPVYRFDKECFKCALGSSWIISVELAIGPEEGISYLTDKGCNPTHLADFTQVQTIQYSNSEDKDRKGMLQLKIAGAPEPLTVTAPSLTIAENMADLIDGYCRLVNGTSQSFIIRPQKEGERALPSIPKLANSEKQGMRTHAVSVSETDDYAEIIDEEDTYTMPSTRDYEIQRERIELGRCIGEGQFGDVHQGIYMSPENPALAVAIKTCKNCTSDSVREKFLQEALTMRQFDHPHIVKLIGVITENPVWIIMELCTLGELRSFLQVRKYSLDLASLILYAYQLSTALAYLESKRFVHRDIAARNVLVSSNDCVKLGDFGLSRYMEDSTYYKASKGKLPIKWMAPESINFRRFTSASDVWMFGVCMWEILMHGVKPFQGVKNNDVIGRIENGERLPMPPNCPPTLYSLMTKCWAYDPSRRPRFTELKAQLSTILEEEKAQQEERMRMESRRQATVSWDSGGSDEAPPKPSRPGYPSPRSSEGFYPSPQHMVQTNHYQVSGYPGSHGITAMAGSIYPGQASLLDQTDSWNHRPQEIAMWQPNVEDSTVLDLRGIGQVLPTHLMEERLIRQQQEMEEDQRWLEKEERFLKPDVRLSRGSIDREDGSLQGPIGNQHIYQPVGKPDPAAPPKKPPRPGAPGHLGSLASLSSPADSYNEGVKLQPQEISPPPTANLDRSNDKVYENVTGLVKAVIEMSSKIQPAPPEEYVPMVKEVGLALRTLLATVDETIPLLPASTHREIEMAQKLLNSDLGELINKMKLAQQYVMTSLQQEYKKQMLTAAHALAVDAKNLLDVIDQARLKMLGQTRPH

Compound | FAK activation (positive control) (FAK [1]; 100 nM, Caco-2 cells) | FAK activation (FAK [2]) [%] | lowest concentration stimulating Caco-2 cell monolayer wound closure (Caco-2 cells) [nM] | FAK activation (FAK [1]; 10–1000 nM)
COc1ccc(C2CCCN2C(=O)Nc2cc(C(F)(F)F)ccc2N2CCOCC2)cc1 (stereo not shown) [ZN40099027] | activates FAK | 14.8 | 10 | 
CN(C)C(CNC(=O)Nc1cc(C(F)(F)F)ccc1N1CCOCC1)c1ccncc1 (stereo not shown) [M64, 1-(2-(dimethylamino)-2-(pyridin-4-yl)ethyl)-3-(2-morpholino-5-(trifluoromethyl)phenyl)urea] |  |  |  | did not activate FAK
